Active and inactive are the calls of the source. The calls are words filed in the database; no cut-off is given here.
Tests used:
[1] = Selectivity index, ratio of CC50 for cytotoxicity in human Huh7.5 cells assessed as reduction in cell viability incubated for 96 hrs by MTT assay to EC50 for antiviral activity against HCV J6/JFH/JC1 infected in human Huh7.5 cells incubated for 72 hrs by In-Cell Western assay; assay type: toxicity, cell-based; details: read-out: Ratio CC50/EC50
Procedure, shortened: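 HCVcc (MOI=0.1) infected Huh7.5 cells co-treated with eight-step 1:5 serial dilutions, triplicate wells. After 72 h, fixed, permeabilized, and stained for HCV Core and GAPDH with IR-dye secondaries. Core normalized to GAPDH. CC50 came from MTT at 96 h in uninfected Huh7.5 cells. EC50/CC50 were derived by Reed & Muench, mean ± SD of three independent experiments.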

[2] = test system: Hepatitis C virus; assay: Synergistic antiviral activity against HCV infected in human Huh7.5 cells assessed as reduction in HCV core protein level by measuring (q) value at 0.1 uM in presence of 0.016 nM daclatasvir incubated for 72 hrs by Western blot assay based Webb method relative to control; assay type: functional, Hepacivirus hominis
Procedure, shortened: (§1)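 Huh7.5 cells in 6-well plates were infected with HCV in the presence of 0.1 μM test compound combined with simeprevir 0.025 μM, sofosbuvir 0.1 μM or daclatasvir 0.016 nM. Western blot at 72 h gave HCV core protein relative to actin, normalized to control. q calculated by Webb's method (q<1 antagonism, =1 addition, >1 synergy); over 3 independent experiments.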

[3] = Cmax in Sprague-Dawley rat at 5 mg/kg, iv measured after 0.08 to 72 hrs post dose by LC-MS/MS analysis; assay type: ADME, organism-based; design: dose 5 mg/kg, route intravenous; details: in vivo
Procedure, shortened: (§2)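 Single dose to fasted (12 h) animals: oral gavage 15 mg/kg as suspension in 0.5% CMC-Na, or iv 5 mg/kg dissolved in citric acid buffer pH 5.0 with 2.5% DMSO. Jugular vein blood on heparin at 0.08 (iv only) to 72 h. Plasma assayed by LC-MS/MS; parameters from noncompartmental analysis.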

[4] = test system: Hepatitis C virus; assay: Synergistic antiviral activity against HCV infected in human Huh7.5 cells assessed as reduction in HCV core protein level by measuring (q) value at 0.1 uM in presence of 0.1 uM sofosbuvir incubated for 72 hrs by Western blot assay based Webb method relative to control; assay type: functional, Hepacivirus hominis; procedure, shortened: as §1
[5] = Toxicity in Kunming mouse assessed as induction of mortality at 250 to 1000 mg/kg dosed via single oral gavage and measured on day 7 post treatment; assay type: organism-based; details: in vivo
Procedure, shortened: (§3)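 Kunming mice, 4 groups of n = 6 (3 male, 3 female). Fasted from 12 h before to 1 h after dosing. Single oral gavage of 250, 500 or 1000 mg/kg suspended in 0.5% CMC-Na, or vehicle alone. Followed for 7 days: survival, body weight before and at day 7. Day-7 blood taken for AST, ALT, urea nitrogen and creatinine.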

[6] = test system: Hepatitis C virus; assay: Antiviral activity against HCV with wild type glycoprotein E1 infected in human Huh7.5 cells assessed as reduction in viral RNA levels incubated for 72 hrs by qRT-PCR analysis; assay type: functional, organism-based, Hepacivirus hominis; details: Huh7.5, 72 h
Procedure, shortened: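 Huh7.5 cells seeded 24 h, then infected with wild-type (or mutant) HCV with compound added at the same time. Incubated 72 h. Intracellular HCV RNA measured by qRT-PCR, 2^-ΔCt method, normalized to GAPDH. Eight-step 1:5 serial dilutions in triplicate; EC50 by Reed & Muench; three independent experiments.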

[7] = test system: Hepatitis C virus; assay: Antiviral activity against HCV GS4.3 infected in human Huh7.5 cells assessed as […] at 0.008 to 1 uM pre-incubated with drug for 2 hrs before viral infection and measured after 72 hrs by Western blot assay; assay type: functional, organism-based; details: Hepacivirus hominis
[8] = test system: Hepatitis C virus; assay: Antiviral activity against HCV with glycoprotein E1 F291V mutant infected in human Huh7.5 cells assessed as reduction in viral RNA levels incubated for 72 hrs by qRT-PCR analysis; assay type: functional, organism-based, Hepacivirus hominis
Procedure, shortened: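 Huh7.5 cells seeded at 3×10^4/cm², infected 24 h later with wild-type or mutant HCV stock while compound or solvent was added at the same time. Intracellular HCV RNA measured by qRT-PCR at 72 h, normalised to GAPDH, 2^-ΔCT method. EC50 by Reed & Muench from eight-step 1:5 serial dilutions, triplicate wells.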

[9] = Cmax in beagle dog at 5 mg/kg, iv measured after 0.08 to 72 hrs post dose by LC-MS/MS analysis; assay type: ADME, organism-based, Canis lupus familiaris; design: dose 5 mg/kg, route intravenous; details: in vivo; procedure, shortened: as §2
[10] = Cmax in Sprague-Dawley rat at 15 mg/kg, po measured after 0.08 to 72 hrs post dose by LC-MS/MS analysis; assay type: ADME, organism-based; design: dose 15 mg/kg, route oral; details: in vivo; procedure, shortened: as §2
[11] = AUC (0 to 72 hrs) in beagle dog at 5 mg/kg, iv measured after 0.08 to 72 hrs post dose by LC-MS/MS analysis; assay type: ADME, organism-based, Canis lupus familiaris; design: time < 72 hr, dose 5 mg/kg, route intravenous; details: in vivo; procedure, shortened: as §2
[12] = Selectivity index, ratio of CC50 for cytotoxicity in human Huh7.5 cells assessed as reduction in cell viability incubated for 96 hrs by MTT assay to EC50 antiviral activity against HCV J6/JFH/JC1 infected in human Huh7.5 cells assessed as reduction in viral RNA levels incubated for 72 hrs by qRT-PCR analysis; assay type: toxicity, cell-based; details: read-out: Ratio CC50/EC50
Procedure, shortened: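 Selectivity index = CC50/EC50. CC50: Huh7.5 cells seeded at 3×10^4/cm², medium with compound added at 24 h, MTT read at 96 h. EC50: HCVcc-infected Huh7.5 cells treated for 72 h, HCV RNA by qRT-PCR normalised to GAPDH. Serial 1:5 dilutions in eight steps, Reed & Muench calculation, means ± SD of three independent experiments.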

[13] = Toxicity in Kunming mouse assessed as effect on blood urea nitrogen level at 250 to 1000 mg/kg dosed via single oral gavage and measured on day 7 post treatment; assay type: organism-based; details: in vivo; procedure, shortened: as §3
[14] = Drug level in Sprague-Dawley rat at 15 mg/kg, po measured after 72 hrs post dose by LC-MS/MS analysis; assay type: ADME, organism-based; details: in vivo, read-out: Drug uptake; procedure, shortened: as §2
[15] = test system: Coxsackievirus B3; assay: Antiviral activity against Coxsackievirus B3 infected in Vero cells assessed as reduction in virus-induced cytopathic effect incubated for 48 hrs by Reed-Muench method; assay type: functional, organism-based; details: Enterovirus B
[16] = Drug level in beagle dog at 5 mg/kg, iv measured after 24 hrs post dose by LC-MS/MS analysis; assay type: ADME, organism-based, Canis lupus familiaris; details: in vivo, read-out: Drug uptake; procedure, shortened: as §2
[17] = Apparent Volume of distribution in beagle dog at 15 mg/kg, po measured after 0.08 to 72 hrs post dose by LC-MS/MS analysis; assay type: ADME, organism-based, Canis lupus familiaris; details: in vivo; procedure, shortened: as §2
[18] = test system: Influenza A virus; assay: Antiviral activity against influenza A virus H3N2/95-359 infected in MDCK cells assessed as reduction in virus-induced cytopathic effect incubated for 48 hrs by Reed-Muench method; assay type: functional, organism-based; details: H3N2/95-359, MDCK
[19] = test system: Hepatitis C virus; assay: Antiviral activity against HCV genotype 1b pseudoparticle infected in human Huh7.5 cells assessed as reduction in viral replication; assay type: functional, organism-based; details: Hepacivirus hominis; subtype 1b
Procedure, shortened: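 Genotype 1b or 2a HCV pseudoparticles made by co-transfecting HEK 293T cells with envelope and luciferase-reporter HIV plasmids; input standardized by luciferase. Huh7.5 cells co-incubated with compound and HCVpp for 4 h at 37°C, washed, then luciferase read at 72 h.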

[20] = test system: Hepatitis C virus; assay: Antiviral activity against HCV GS4.3 infected in human Huh7.5 cells assessed as […] at 0.008 to 1 uM incubated with drug for 2 hrs after viral infection and measured after 72 hrs by Western blot assay; assay type: functional, organism-based; details: Hepacivirus hominis
[21] = test system: Zika virus; assay: Antiviral activity against Zika virus infected in Vero E6 cells assessed as reduction in virus-induced cytopathic effect incubated for 96 hrs by CCK8 assay; assay type: functional, organism-based; details: Vero C1008, 96 h

SMILES: CN(C)CCN(C)c1ccc(C#N)c(CN2CCN(c3ccc(Cl)cc3)CC2)c1
- selectivity ratio [1]: 111 to 154
- Ratio [2]: 1.27
- Cmax [3]: 617 ng/mL
- Ratio [4]: 1.08
- Activity [5]: Non-Toxic
- EC50 [6]: 6 nM
- Activity [7]: inactive
- EC50 [8]: 120 nM
- Cmax [9]: 532 ng/mL
- Cmax [10]: 501 ng/mL
- AUC(0-t) at 72 h [11]: 1070 ng·h/mL
- selectivity ratio [12]: 671
- Activity [13]: Non-Toxic
- concentration at 72 h [14]: 13.7 ng/mL
- EC50 [15]: 7410 nM
- concentration at 24 h [16]: 6.16 ng/mL
- Vz [17]: 238.11697 L/kg
- EC50 [18]: > 2470 nM
- Activity [19]: Dose-dependent effect
- Activity [20]: Active
- EC50 [21]: 5150 nM

Reference: ChEMBL document CHEMBL4613269, “2-((4-Arylpiperazin-1-yl)methyl)benzonitrile Derivatives as Orally Available Inhibitors of Hepatitis C Virus with a Novel Mechanism of Action” (J Med Chem, 2020)
